Test results taken from article PMC12316956 (Scientific Reports, 2025).
Like-named read-outs stand apart in the source and are kept apart here.

Experiments:
[1] = humans; cited from earlier work
[2] = format: in vivo, Sprague Dawley rats; conditions: for accumulation factor: rats
Method in brief: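 Male SD rats (n = 5/group) were 7 wk old for the single dose, 6 wk for 2 wks, and 4 wk for 4 or 8 wks. They received KRG in PBS, 2 g/kg/day PO. Tail-vein blood was drawn 0–96 h after the last dose and spun 13,700 x g for 15 min; plasma was stored at −80 °C. Rb1, Rd and compound K were measured by LC-MS/MS with berberine as internal standard. Non-compartmental analysis was used; Tmax is reported as median (range).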

[3] = Pharmacokinetic study 2: oral compound K, single or 4 wks, in rats; format: in vivo, Sprague Dawley rats; conditions: AUC 4 wks / AUC single
Method in brief: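 Male SD rats (n = 5/group; 7 wk old for single dosing, 4 wk for 4 wks) got test compound in PBS by oral gavage at 5 or 10 mg/kg/day, single dose or 4 wks. Tail-vein plasma was sampled 0–24 h and assayed by LC-MS/MS. One-compartment model; AUC by trapezoids; Tmax as median (range). Accumulation factor = AUC(0−t) repeated / AUC(0−t) single at the same dose.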

A549 = A549 lung cancer cell line; cited from earlier work
[4] = 80% T>IC50, 5 mg/kg, single oral, rats
prostaglandin E2 (PGE2) = conditions: read-out: IC50 for PGE2; in vitro; ref Park et al.[47]; cited from earlier work
[5] = rats, same dose level; cited from earlier work
nitric oxide (NO) = conditions: read-out: IC50 for NO; in vitro; ref Park et al.[47]; cited from earlier work
PC-9 cells = conditions: PC-9 lung cancer cell line; cited from earlier work
[6] = male, Sprague-Dawley, rat, plasma, po, 2 g/kg
[7] = KRG 2 g/kg oral, 2 wks vs single (AUC ratio)

With `CC(C)=CCC[C@](C)(O[C@@H]1O[C@H](CO[C@@H]2O[C@@H](CO)[C@H](O)[C@H]2O)[C@@H](O)[C@H](O)[C@H]1O)[C@H]1CC[C@]2(C)[C@@H]1[C@H](O)C[C@@H]1[C@@]3(C)CC[C@H](O[C@@H]4O[C@H](CO)[C@@H](O)[C@H](O)[C@H]4O[C@@H]4O[C@H](CO)[C@@H](O)[C@H](O)[C@H]4O)C(C)(C)[C@@H]3CC[C@]12C` [Rc, ginsenoside Rc] as the compound, how does the “time within which excreted in the urine” value [1] read?
Its value is at most 3 h.

With `CC(C)=CCC[C@](C)(O[C@@H]1O[C@H](CO)[C@@H](O)[C@H](O)[C@H]1O)[C@H]1CC[C@]2(C)[C@@H]1[C@H](O)C[C@@H]1[C@@]3(C)CC[C@H](O)C(C)(C)[C@@H]3[C@@H](O[C@@H]3O[C@H](CO)[C@@H](O)[C@H](O)[C@H]3O)C[C@]12C` [Rg1, ginsenoside Rg1] as the compound, how does the “time within which excreted in the urine” value [1] read?
Its value is at most 3 h.

Which Cmax [2, 6] does the source give for `CC(C)=CCC[C@](C)(O[C@@H]1O[C@H](CO)[C@@H](O)[C@H](O)[C@H]1O)[C@H]1CC[C@]2(C)[C@@H]1[C@H](O)C[C@@H]1[C@@]3(C)CC[C@H](O[C@@H]4O[C@H](CO)[C@@H](O)[C@H](O)[C@H]4O[C@@H]4O[C@H](CO)[C@@H](O)[C@H](O)[C@H]4O)C(C)(C)[C@@H]3CC[C@]12C` [Rd, ginsenoside Rd] here?
Its Cmax is 0.0085 µg/mL.

And the accumulation factor [2, 7]?
The accumulation factor was 2.2.

And the accumulation factor ([2]; KRG 2 g/kg oral, 8 wks vs single (AUC ratio))?
Its accumulation factor is 5.

And the “time within which excreted in the urine” value [1]?
Its value is at most 3 h.

Which Cmax [2, 6] does the source give for `CC(C)=CCC[C@](C)(O[C@@H]1O[C@H](CO[C@@H]2O[C@H](CO)[C@@H](O)[C@H](O)[C@H]2O)[C@@H](O)[C@H](O)[C@H]1O)[C@H]1CC[C@]2(C)[C@@H]1[C@H](O)C[C@@H]1[C@@]3(C)CC[C@H](O[C@@H]4O[C@H](CO)[C@@H](O)[C@H](O)[C@H]4O[C@@H]4O[C@H](CO)[C@@H](O)[C@H](O)[C@H]4O)C(C)(C)[C@@H]3CC[C@]12C` [Rb1, ginsenoside Rb1] here?
Its Cmax is 0.0239 µg/mL.

And the Cmax at 8 wks [2, 6]?
Its Cmax at 8 wks is 0.0683 µg/mL.

And the accumulation factor [2, 7]?
Its accumulation factor is “approximately 3”.

And the “time within which excreted in the urine” value [1]?
The value was at most 3 h.

For `CC(C)=CCC[C@](C)(O[C@@H]1O[C@H](CO)[C@@H](O)[C@H](O)[C@H]1O)[C@H]1CC[C@]2(C)[C@@H]1[C@H](O)C[C@@H]1[C@@]3(C)CC[C@H](O)C(C)(C)[C@@H]3CC[C@]12C` [Compound K, compound K], which accumulation factor ([3]; compound K oral 5 mg/kg) is on record?
Its accumulation factor is 4.

What about the accumulation factor ([3]; compound K oral 10 mg/kg) of the same compound?
The accumulation factor was 7.

And the “in vitro IC50, antitumor activity” value (A549)?
Its value is 16.11 mg/L.

And the Calculated dosing interval ([4]; NO (IC50 12 µM))?
Its Calculated dosing interval is about 7 h.

And the Calculated dosing interval ([4]; PGE2 (IC50 4 µM))?
Its Calculated dosing interval is about 18 h.

And the IC50 (prostaglandin E2 (PGE2))?
The IC50 was 4 µM.

What about the oral bioavailability [5] of the same compound?
The oral bioavailability was 4%.

And the Cmax ([2]; rat plasma, KRG 2 g/kg oral, 4 wks)?
The Cmax was 0.0029 µg/mL.

What about the Cmax ([2]; rat plasma, KRG 2 g/kg oral, 8 wks) of the same compound?
The Cmax was 0.0023 µg/mL.

And the IC50 (nitric oxide (NO))?
Its IC50 is 12 µM.

And the “time of appearance in plasma after consuming ginseng lacking compound K” value [1]?
The value was 8 h.

And the “in vitro IC50, antitumor activity” value (PC-9 cells)?
Its value is 14.46 mg/L.
